Tests used:
Conditions in all cases: in vivo
Lung [1] = test: Biodistribution in male Sprague-Dawley rat lung at 5 mg/kg, po administered as single dose measured after 8 hrs; type: ADME, organism-based; design: dose 5 mg/kg, dosed compound name [14C]-apixaban, route oral
How it was run: (§1)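 [14C]apixaban (1.0 mg/mL, 20 μCi/mL) in 0.5% Tween 80 in Labrafil, given by oral gavage at 100 μCi/kg to male rats (225-252 g) fasted overnight through 4 h post-dose. One rat per time point. Carcasses frozen in hexane/dry ice and cut into 40 µm sagittal sections. QWBA read on phosphor plates against [14C]glucose standards, reported as µg eq/g. LLOQ 0.037 µg eq/g.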

Rattus norvegicus [2] = test: Biodistribution in female Sprague-Dawley rat pituitary gland at 5 mg/kg, po administered as single dose measured after 0.5 hrs; type: ADME, organism-based; design: dose 5 mg/kg, dosed compound name [14C]-apixaban, route oral
How it was run: (§2)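 [14C]apixaban (20 μCi/mL in dosing solution) in 0.5% Tween 80 in Labrafil given by oral gavage to fasted female rats, 206-213 g, at 100 μCi/kg. One rat per time point was euthanized and snap-frozen. Sagittal 40 µm whole-body sections were read by QWBA phosphor imaging against [14C]glucose standards. Results are in µg eq apixaban/g, with LLOQ 0.037 μg eq/g.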

Rattus norvegicus [3] = test: Biodistribution in fetal kidney of pregnant Sprague-Dawley rat at 5 mg/kg, po administered as single dose measured after 0.5 hrs; type: ADME, organism-based; design: dose 5 mg/kg, dosed compound name [14C]-apixaban, route oral
How it was run: (§3)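 Pregnant rats, 270-319 g and fasted overnight, received [14C]apixaban by oral gavage at 100 μCi/kg in 0.5% Tween 80/Labrafil. One dam per time point was euthanized and frozen in hexane/dry ice. Fetal tissue radioactivity was measured by QWBA on 40 µm sagittal sections calibrated with [14C]glucose standards. Values are in µg eq/g, with LLOQ 0.037 μg eq/g.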

Brain [4] = test: Biodistribution in pregnant Sprague-Dawley rat brain at 5 mg/kg, po administered as single dose measured after 48 hrs; type: ADME, organism-based; design: dose 5 mg/kg, dosed compound name [14C]-apixaban, route oral
How it was run: (§4)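 Fasted pregnant SD rats (n=6, 270-319 g) each received one oral gavage dose of [14C]apixaban, 5 mg/kg (100 μCi/kg), in 0.5% Tween 80/Labrafil. One rat was killed at each of 0.5, 1, 4, 8, 24 and 48 h. Carcasses were frozen in hexane/dry ice, cut into 40 µm sagittal sections, exposed to phosphor plates and quantified against [14C]glucose standards as µg eq/g. LLOQ was 0.037 µg eq/g.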

Rattus norvegicus [5] = test: Biodistribution in pregnant Sprague-Dawley rat brown fat at 5 mg/kg, po administered as single dose measured after 24 hrs; type: ADME, organism-based, Brown adipose tissue; design: dose 5 mg/kg, dosed compound name [14C]-apixaban, route oral; how it was run: as §4
Thymus = test: Biodistribution in pregnant Sprague-Dawley rat thymus at 5 mg/kg, po administered as single dose measured after 4 hrs; type: ADME, organism-based; design: dose 5 mg/kg, dosed compound name [14C]-apixaban, route oral
Muscle tissue = test: Biodistribution in male Sprague-Dawley rat muscle at 5 mg/kg, po administered as single dose measured after 8 hrs; type: ADME, organism-based; design: dose 5 mg/kg, dosed compound name [14C]-apixaban, route oral; how it was run: as §1
Pancreas = test: Biodistribution in female Sprague-Dawley rat pancreas at 5 mg/kg, po administered as single dose measured after 0.5 hrs; type: ADME, organism-based; design: dose 5 mg/kg, dosed compound name [14C]-apixaban, route oral
How it was run: (§5)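 [¹⁴C]Apixaban given by oral gavage at 5 mg/kg (100 μCi/kg) in 0.5% Tween 80 in Labrafil (1.0 mg/mL dosing solution) to rats fasted overnight through 4 h post-dose. One rat per time point; carcass frozen in hexane/dry ice. Quantitative whole-body autoradiography used 40 µm sagittal sections and a phosphor imaging plate calibrated with [¹⁴C]glucose standards (0.001–6.5 μCi/g). Read-out in µg eq apixaban/g; LLOQ 0.037 μg eq/g.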

Rattus norvegicus [6] = test: Biodistribution in fetal liver of pregnant Sprague-Dawley rat at 5 mg/kg, po administered as single dose measured after 1 hr; type: ADME, organism-based; design: dose 5 mg/kg, dosed compound name [14C]-apixaban, route oral; how it was run: as §3
Rattus norvegicus [7] = test: Biodistribution in fetal blood of pregnant Sprague-Dawley rat at 5 mg/kg, po administered as single dose measured after 8 hrs; type: ADME, organism-based; design: dose 5 mg/kg, dosed compound name [14C]-apixaban, route oral; how it was run: as §3
Blood [8] = test: AUC (0 to infinity) in female Sprague-Dawley rat blood at 5 mg/kg, po administered as single dose; type: ADME, organism-based; design: time infinity, dose 5 mg/kg, dosed compound name [14C]-apixaban, route oral
Rattus norvegicus [9] = test: Biodistribution in male Sprague-Dawley rat brown fat at 5 mg/kg, po administered as single dose measured after 72 hrs; type: ADME, organism-based, Brown adipose tissue; design: dose 5 mg/kg, dosed compound name [14C]-apixaban, route oral
How it was run: (§6)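 Fasted male SD rats (225-252 g) each received one oral gavage dose of [14C]apixaban, 5 mg/kg (100 μCi/kg), in 0.5% Tween 80/Labrafil vehicle. One rat was killed per time point, from 0.5 to 168 h. Frozen carcasses were cut into 40 µm sagittal whole-body sections and read by QWBA phosphor imaging against [14C]glucose calibrants. Results are in µg apixaban eq/g; BLQ <0.037 µg eq/g.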

Liver = test: Biodistribution in pregnant Sprague-Dawley rat liver at 5 mg/kg, po administered as single dose measured after 24 hrs; type: ADME, organism-based; design: dose 5 mg/kg, dosed compound name [14C]-apixaban, route oral
Lung [10] = test: Biodistribution in male Sprague-Dawley rat lung at 5 mg/kg, po administered as single dose measured after 4 hrs; type: ADME, organism-based; design: dose 5 mg/kg, dosed compound name [14C]-apixaban, route oral; how it was run: as §1
Rattus norvegicus [11] = test: Biodistribution in female Sprague-Dawley rat salivary gland at 5 mg/kg, po administered as single dose measured after 24 hrs; type: ADME, organism-based; design: dose 5 mg/kg, dosed compound name [14C]-apixaban, route oral
How it was run: (§7)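 Quantitative whole-body autoradiography was run after a single 5 mg/kg (100 μCi/kg) oral gavage to fasted female or pregnant SD rats, one rat per time point. Carcasses were frozen in hexane/dry ice, and 40 µm sagittal sections were dried at −20°C for at least 48 h. Sections were exposed to a phosphor plate alongside [14C]glucose standards (0.001–6.5 µCi/g). Results are µg eq/g, with LLOQ 0.037 µg eq/g.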

Adrenal gland [12] = test: Biodistribution in female Sprague-Dawley rat adrenal gland at 5 mg/kg, po administered as single dose measured after 0.5 hrs; type: ADME, organism-based; design: dose 5 mg/kg, dosed compound name [14C]-apixaban, route oral; how it was run: as §5
Harderian gland = test: Biodistribution in male Sprague-Dawley rat harderian gland at 5 mg/kg, po administered as single dose measured after 1 hr; type: ADME, organism-based; design: dose 5 mg/kg, dosed compound name [14C]-apixaban, route oral; how it was run: as §5
Heart = test: Biodistribution in female Sprague-Dawley rat heart at 5 mg/kg, po administered as single dose measured after 8 hrs; type: ADME, organism-based; design: dose 5 mg/kg, dosed compound name [14C]-apixaban, route oral; how it was run: as §7
Blood [13] = test: Cmax in male Sprague-Dawley rat blood at 5 mg/kg, po administered as single dose; type: ADME, organism-based; design: dose 5 mg/kg, dosed compound name [14C]-apixaban, route oral
How it was run: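 Fasted male, female or pregnant SD rats received a single oral gavage of 5 mg/kg (100 μCi/kg) in 0.5% Tween 80/Labrafil. One rat was killed per time point, up to 168 h (48 h for pregnant). Blood was collected into K3EDTA. Blood radioactivity came from autoradiogram or LSC data, and Cmax was taken from the concentration-time profile.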

Rattus norvegicus [14] = test: Biodistribution in pregnant Sprague-Dawley rat brown fat at 5 mg/kg, po administered as single dose measured after 0.5 hrs; type: ADME, organism-based, Brown adipose tissue; design: dose 5 mg/kg, dosed compound name [14C]-apixaban, route oral
Brain [15] = test: Biodistribution in male Sprague-Dawley rat brain at 5 mg/kg, po administered as single dose measured after 72 hrs; type: ADME, organism-based; design: dose 5 mg/kg, dosed compound name [14C]-apixaban, route oral
Rattus norvegicus [16] = test: Biodistribution in female Sprague-Dawley rat kidney cortex at 5 mg/kg, po administered as single dose measured after 8 hrs; type: ADME, organism-based; design: dose 5 mg/kg, dosed compound name [14C]-apixaban, route oral; how it was run: as §2
Adrenal gland [17] = test: Biodistribution in male Sprague-Dawley rat adrenal gland at 5 mg/kg, po administered as single dose measured after 72 hrs; type: ADME, organism-based; design: dose 5 mg/kg, dosed compound name [14C]-apixaban, route oral; how it was run: as §6
Adrenal gland [18] = test: Biodistribution in male Sprague-Dawley rat adrenal gland at 5 mg/kg, po administered as single dose measured after 0.5 hrs; type: ADME, organism-based; design: dose 5 mg/kg, dosed compound name [14C]-apixaban, route oral; how it was run: as §5
Rattus norvegicus [19] = test: Biodistribution in pregnant Sprague-Dawley rat brown fat at 5 mg/kg, po administered as single dose measured after 8 hrs; type: ADME, organism-based, Brown adipose tissue; design: dose 5 mg/kg, dosed compound name [14C]-apixaban, route oral
Blood [20] = test: Biodistribution in male Sprague-Dawley rat blood at 5 mg/kg, po administered as single dose measured after 72 hrs; type: ADME, organism-based; design: dose 5 mg/kg, dosed compound name [14C]-apixaban, route oral; how it was run: as §6

SMILES: COc1ccc(-n2nc(C(N)=O)c3c2C(=O)N(c2ccc(N4CCCC[14C]4=O)cc2)CC3)cc1
- Radiolabel recovery (Lung [1]): 0.14 ugequiv/g
- Radiolabel recovery (Rattus norvegicus [2]): 0.43 ugequiv/g
- Radiolabel recovery (Rattus norvegicus [3]): 0.24 ugequiv/g
- Radiolabel recovery (Brain [4]): Not detected assumed BLQ
- Radiolabel recovery (Rattus norvegicus [5]): Not detected assumed BLQ
- Radiolabel recovery (Thymus): 0.54 ugequiv/g
- Radiolabel recovery (Muscle tissue): 0.06 ugequiv/g
- Radiolabel recovery (Pancreas): 0.43 ugequiv/g
- Radiolabel recovery (Rattus norvegicus [6]): 0.22 ugequiv/g
- Radiolabel recovery (Rattus norvegicus [7]): 0.07 ugequiv/g
- AUC (Blood [8]): 3780 ngequiv.hr/g
- Radiolabel recovery (Rattus norvegicus [9]): Not sampled as not visualised in autoradiograph
- Radiolabel recovery (Liver): 0.12 ugequiv/g
- Radiolabel recovery (Lung [10]): 0.64 ugequiv/g
- Radiolabel recovery (Rattus norvegicus [11]): Not detected assumed BLQ
- Radiolabel recovery (Adrenal gland [12]): 0.56 ugequiv/g
- Radiolabel recovery (Harderian gland): 0.69 ugequiv/g
- Radiolabel recovery (Heart): 0.11 ugequiv/g
- Cmax (Blood [13]): 1180 ngequiv/g
- Radiolabel recovery (Rattus norvegicus [14]): 1.08 ugequiv/g
- Radiolabel recovery (Brain [15]): < 0.037 ugequiv/g
- Radiolabel recovery (Rattus norvegicus [16]): 0.42 ugequiv/g
- Radiolabel recovery (Adrenal gland [17]): Not sampled as not visualised in autoradiograph
- Radiolabel recovery (Adrenal gland [18]): 0.59 ugequiv/g
- Radiolabel recovery (Rattus norvegicus [19]): 0.06 ugequiv/g
- Radiolabel recovery (Blood [20]): Not sampled as not visualised in autoradiograph

Source: ChEMBL document CHEMBL3525963, “Tissue distribution and elimination of [14C]apixaban in rats” (Drug Metab Dispos, 2011)
